A selection: hits, their analogues and other compounds. The true share with any hit is near 3.5%.
FXIa inh 1536: human FXIa protease inhibitors, primary screen, biochemical, 1536-well. purified FXIa, Boc-Glu-Ala-Arg-AMC fluorogenic substrate. inhibition, % at 5 µM. 0.14% of 220,000 active. AID 798, 2007;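 active means inhibition of at least 40%; inactive means inhibition below 40%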;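 further: fluorescence of freed AMC excited at 355 nm; 0% = enzyme without compound and 100% = no enzyme blank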
hK5 inh: human KLK5 protease inhibitors, primary screen, biochemical, 1536-well; recombinant hK5, fluorogenic AMC substrate cleavage; 0.59% of 210,000 active; inhibition, % at 5 µM; AID 873, 2007; Kallikrein-5 (Homo sapiens), Q9Y337;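 active means inhibition of 40% or more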;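 further: 0% = enzyme controls without compound and 100% = no-enzyme blanks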
AHR act: AHR activators, primary screen, cell-based, luminescence, luciferase reporter, human; AHR-responsive luciferase reporter cells; activation, % at 5 µM; 2.5% of 320,000 active; AID 2796, 2010; in the data active means activation above about 47%;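 further: 0% = vehicle wells and 100% = reference agonist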
Thrombin inh: human alpha-thrombin inhibitors, primary screen, counter-screen for coagulation protease inhibitor project, biochemical, 1536-well, fluorogenic AMC substrate; Prothrombin (Homo sapiens), P00734; Boc-VPR-AMC fluorogenic substrate cleavage; inhibition, % at 5 µM; 0.26% of 220,000 active;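 active means inhibition at or above 40%; inactive means inhibition below 40%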;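 further: 0% = enzyme with no compound and 100% = wells without enzyme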
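Test system: human alpha-thrombin protein / Dosing: one concentration per compound, 5 µM, with 0.2% DMSO / Medium: pH 7.5 Tris-saline with Tween 20 / Benchmarks: no-compound enzyme wells and no-enzyme blanks / Read-out basis: percent inhibition of thrombin substrate cleavage / Timing: reaction at room temperature / Measured by: fluorescence, ex 355 nm, em 460 nm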
FXIIa inh 1536: human FXIIa protease inhibitors, primary screen, biochemical, 1536-well; purified FXIIa, Boc-QGR-AMC fluorogenic substrate, 2 h; inhibition, % at 5 µM; 0.3% of 220,000 active; in the data active means inhibition above about 40%;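 further: 0% = enzyme with no compound and 100% = blank without enzyme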
Target sequence (P00748 20-372 limits assumed): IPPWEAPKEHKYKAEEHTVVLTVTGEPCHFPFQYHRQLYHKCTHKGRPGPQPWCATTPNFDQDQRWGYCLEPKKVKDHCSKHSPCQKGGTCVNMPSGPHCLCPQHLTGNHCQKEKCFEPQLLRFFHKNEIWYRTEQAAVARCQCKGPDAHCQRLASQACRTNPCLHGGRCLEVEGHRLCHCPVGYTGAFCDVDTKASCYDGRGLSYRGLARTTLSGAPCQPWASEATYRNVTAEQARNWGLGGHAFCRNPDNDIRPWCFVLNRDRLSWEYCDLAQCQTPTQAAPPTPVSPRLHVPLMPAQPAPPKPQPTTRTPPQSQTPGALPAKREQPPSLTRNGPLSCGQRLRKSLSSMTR
Target sequence (P00748 373-615 limits assumed): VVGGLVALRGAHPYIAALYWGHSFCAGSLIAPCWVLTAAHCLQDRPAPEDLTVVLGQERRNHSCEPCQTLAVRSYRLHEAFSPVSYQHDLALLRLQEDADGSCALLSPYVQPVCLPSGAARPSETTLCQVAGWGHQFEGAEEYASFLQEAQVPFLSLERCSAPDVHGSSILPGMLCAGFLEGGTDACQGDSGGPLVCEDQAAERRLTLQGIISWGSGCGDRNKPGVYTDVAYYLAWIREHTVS
STAT3 act: IL-6 driven STAT3 reporter potentiators, primary screen, U3A cells, luciferase, luminescence, MLSCN library; IL-6 STAT3-luciferase reporter; 100% = signal with IL-6 EC80 alone; activation (% of control), % at 5.6 µM; 0.91% of 190,000 active;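 active means activation above the screen-wide mean of compound activation plus 3 SD, cut at about 130% in these data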;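 further: 0% = background luminescence of wells with medium and substrate only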
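Material: human U3A cells carrying STAT3-luciferase construct. Measured by: reporter luminescence signal. Timing: compound 1 h, then IL-6 6 h at 37 °C.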
* = called active by the depositor; x = no result shown.

SMILES	FXIa inh 1536	hK5 inh	AHR act	Thrombin inh	FXIIa inh 1536	STAT3 act
CCOc1ccc(NS(=O)(=O)c2ccc(NC(=O)[C@@H]3CCCC[C@@H]3C(=O)O)cc2)cc1	3	-3	4	-2	12	98
COc1ccc(/C=C2\CCC(C3CCCC3)C2=O)c(OC)c1 (stereo unspecified)	x	x	14	x	x	x
Cc1ccc(-n2nc(C)c3c2OC(N)=C(C#N)C3c2ccco2)cc1 (stereo unspecified)	-2	-12	63*	9	11	140*
C=CCNC(=O)CN(c1ccc(F)cc1)S(=O)(=O)c1ccc(OC)cc1	12	4	2	-2	54*	102
O=c1[nH]c2ccc(Cl)cc2c(-c2ccccc2)c1N1CCOCC1	13	30	27	43*	28	102
Nc1nc(-c2c[nH]c3ccccc23)cs1	-8	2	58*	-3	0	104
COc1cc(NC(=O)c2ccc(OC)c([N+](=O)[O-])c2)ccc1NC(=O)c1ccco1	3	5	50*	2	11	x
Cc1ccc(OCCCCn2ccnc2)c([N+](=O)[O-])c1	-3	10	61*	-1	9	93
NS(=O)(=O)c1ccc(CNC(=O)c2ccc(S(=O)(=O)NCc3ccco3)cc2)cc1	x	x	0	x	x	x
CCC(=O)Nc1ccc2c(c1)nc1n2CCN(CCOC)C1	x	x	1	x	x	x
CC1(C)C(c2ccccc2)=[N+]([O-])CN1O	4	-16	-1	4	17	100
CCOC(=O)N1CCN(C(=O)c2oc3ccc(S(=O)(=O)N4CCCCCC4)cc3c2C)CC1	9	-12	-2	-1	15	88
COc1ccc(C(=O)Nc2nnc(-c3cccs3)s2)cc1	2	-24	67*	3	8	157*
Cc1cc(C)cc(NC(=O)Nc2ccc3c(c2)N(C)C(=O)CS3)c1	8	-4	71*	-4	26	93
CCCCn1nc(C(=O)N2CCN(S(=O)(=O)c3ccccc3)CC2)c2ccccc2c1=O	x	x	4	x	x	x
O=C(Nc1ccccc1)Oc1cccc(Br)c1	2	0	9	-3	8	x
COc1cc(C(=O)OCC(C)=O)ccc1OCc1c(C)noc1C	42*	42*	x	x	38	97
COc1cccc(Nc2nc(-c3sc(NC(=O)c4ccccc4)nc3C)cs2)c1	-11	-4	41	-3	-7	73
COc1ccc(Nc2nc(C)nc3c2oc2ccccc23)cc1	x	x	11	x	x	x
C=CCn1c(O)c(N=NC(=O)OC(C)(C)C)c2ccccc21	-10	-7	30	-11	7	99
COc1ccc(NC(=O)c2cc(-c3ccco3)nc3ccccc23)cn1	x	x	71*	x	x	x
Cc1c(Cl)cccc1NC(=O)Cc1ccc([N+](=O)[O-])cc1	-3	3	1	96*	9	94
C/C(Cc1ccccc1)=N\NC(=O)CNC(=O)/C=C\c1ccccc1	51*	113*	2	10	24	x
Cn1c(C(=O)O)cc2cc(F)ccc21	x	x	54*	x	x	122
O=C(COC(=O)C1CCC(=O)N1)Nc1cccc([N+](=O)[O-])c1 (stereo unspecified)	x	x	2	x	x	x
SMILES	FXIa inh 1536	hK5 inh	AHR act	Thrombin inh	FXIIa inh 1536	STAT3 act
NC(=O)COc1c(-c2ccccc2)oc2ccccc2c1=O	8	46*	3	3	16	102
COc1nc(-c2ccncc2)nc2ccccc12	7	-4	75*	-4	-4	94
CCOC(=O)N1CCN(C(=O)CCl)CC1	-4	-8	-1	0	5	102
COc1ccc(NC(=S)N/N=C2\CC(C)(C)Oc3ccc(O)cc32)cc1	10	-23	26	3	1	91
O=C(NCC(=O)N(c1cccnc1)C(C(=O)NC1CCCCC1)c1cccnc1)c1ccco1 (stereo unspecified)	12	-20	-1	-2	13	94
CCNC(=O)CSc1nnc(CN2CCCCCC2=O)n1-c1ccccn1	-7	-1	0	-17	4	105
COc1cc(/C=C2/NC(=O)NC2=O)cc(Br)c1OCc1ccccc1	-1	0	59*	6	3	115
N#C/C(=C\c1cccnc1)c1nc2ccccc2[nH]1	63*	39	45	11	32	x
CC(=O)N1CCN(C(=O)c2oc3ccccc3c2C)CC1	x	x	12	x	x	x
Cc1ccccc1C(=O)NC(=S)Nc1ccccc1N1CCCC1	-6	-9	50*	-5	3	110
COc1ccc(C(=O)Nc2ccc(Cl)c(Cl)c2)c(OC)n1	-7	-5	21	4	12	136*
CCn1c(C)cc(/C=C2\NC(=O)N(Cc3ccc(Cl)cc3)C2=O)c1C	9	7	42	3	24	95
O=C1C(Oc2ccccc2)C(c2ccc3c(c2)OCO3)N1CCc1ccc(F)cc1 (stereo unspecified)	5	-10	71*	0	5	94
O=C(c1cn[nH]c1)N1CCc2c([nH]c3ccccc23)C1c1c(F)cccc1Cl (stereo unspecified)	0	75*	25	2	15	131
Cn1c(=O)c2c(nc(SCCN3CCOCC3)n2Cc2ccccc2Cl)n(C)c1=O	3	-3	1	1	19	99
COc1ccccc1NS(=O)(=O)c1cccc(C(=O)NCC(c2cccs2)N2CCOCC2)c1 (stereo unspecified)	x	x	4	x	x	x
COc1ccc(C(=O)N2CCC3(CC2)NCCc2[nH]cnc23)cc1	x	x	3	x	x	x
Cc1cccc(C(=O)Nc2cc(S(=O)(=O)N3CCOCC3)ccc2N2CCCCC2)c1	x	x	-1	x	x	x
O=S(=O)(Nc1cc(Sc2ncn[nH]2)c(O)c2ccccc12)c1ccccc1	3	-29	x	-11	-3	101
COC(=O)c1cc(S(=O)(=O)N(Cc2ccccc2)C(C)(C)C)c[nH]1	x	x	0	x	x	x
Cc1n[nH]c(C)c1CCC(=O)N/N=C/c1c[nH]c2ccccc12	48*	58*	13	2	27	x
CCOC(=O)c1sc(NC(=O)/C=C/c2cnn(C)c2C)c(C(=O)OCC)c1C	0	9	-1	47*	6	96
COCCn1c(N)c(S(=O)(=O)c2cccs2)c2nc3ccccc3nc21	-12	-42	2	-9	32	102
CCn1cc(C2=NC(C(C)C)CO2)c2ccccc21 (stereo unspecified)	6	-4	53*	-5	14	95
CCCNC(=O)CC(NS(=O)(=O)c1ccc(OC)cc1)c1ccco1 (stereo unspecified)	-1	20	1	-6	7	102
CC(C)CCNC(=O)CCc1nnc(COc2ccccc2)o1	3	2	x	2	9	98
COc1ccc(C2/C=C\CN(C(=O)C3CC3)CC(=O)N2Cc2ccc(F)cc2)cc1 (stereo unspecified)	2	3	4	1	11	x
COc1ccc(N2CCN(C(CNC(=O)c3ccc4c(c3)OCO4)c3ccco3)CC2)cc1 (stereo unspecified)	-6	-11	3	0	5	104

Screens (PubChem BioAssay)
